Reference: ChEMBL document CHEMBL4808192, “Synthesis and biological evaluation of novel imidazo[1,2-a]pyridine-oxadiazole hybrids as anti-proliferative agents: Study of microtubule polymerization inhibition and DNA binding” (Bioorg Med Chem, 2021)
Each block holds one compound with its values, some of them ahead of it. Active and inactive are the calls of the source. The calls are words filed in the database; no cut-off is given here.

Key:
[1] = tested on: DU-145; assay: Antiproliferative activity against human DU-145 cells assessed as reduction in cell viability incubated for 48 hrs by MTT assay; format: functional, cell-based; details: DU-145, 48 h
In short: (§1)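 Cells grown in medium with 10% FBS and 1% antibiotic-antimycotic at 37 °C, passaged at 80–90% confluence with 0.25% trypsin/1 mM EDTA. Seeded at 1000–4000 cells/well and grown overnight. Medium was then replaced and compounds added at various concentrations for 48 h. MTT (0.5 mg/mL) was added for 4 h at 37 °C, formazan dissolved in DMSO and absorbance read at 570 nm. IC50 is the 50% inhibitory concentration.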

[2] = tested on: PC-3; assay: Antiproliferative activity against human PC-3 cells assessed as reduction in cell viability incubated for 48 hrs by MTT assay; format: functional, cell-based; details: PC-3, 48 h; in short: as §1
[3] = tested on: A549; assay: Antiproliferative activity against human A549 cells assessed as reduction in cell viability incubated for 48 hrs by MTT assay; format: functional, cell-based; details: A549, 48 h; in short: as §1
[4] = organism: Sus scrofa; assay: Inhibition of pig brain tubulin polymerization at 0.5 uM incubated for 1 hr by fluorescence based analysis relative to control; format: tissue-based
In short: (§2)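 Cell-free fluorescence kit assay with porcine brain tubulin (2 mg/mL) in 80 mM PIPES pH 6.9, 2.0 mM MgCl2, 0.5 mM EGTA, 1.0 mM GTP and glycerol. Compound tested at 0.5, 1, 2, 4 and 8 μM, with a DMSO vehicle and a 3 μM podophyllotoxin reference. Polymerization followed at excitation 360/emission 440 nm for 1 h at 37 °C. Inhibition taken relative to vehicle; IC50 is the concentration giving 50% inhibition of assembly.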

[5] = Selectivity index, ratio of IC50 for human HEK293 cells to IC50 for human A549 cells assessed as reduction in cell viability measured after 48 hrs by MTT assay; format: toxicity; details: HEK293 cells versus A549 cells, read-out: Ratio IC50
[6] = Selectivity index, ratio of IC50 for human HEK293 cells to IC50 for human PC-3 cells assessed as reduction in cell viability measured after 48 hrs by MTT assay; format: toxicity; details: HEK293 cells versus PC-3 cells, read-out: Ratio IC50
[7] = tested on: A549; assay: Cell cycle arrest in human A549 cells assessed as accumulation of cells at G0/G1 phase at 2.8 uM measured after 48 hrs by propidium iodide staining based FACS cytometry analysis (reference value: 73%); format: functional
[8] = tested on: Calf thymus DNA; assay: Binding affinity to calf thymus DNA assessed as decrease in positive peak intensity at compound:DNA concentration ratio of 1:1 to 1:2 by CD spectroscopy; details: Bos taurus
In short: (§3)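 Circular dichroism of CT-DNA (10 × 10^-6 M) in 100 mM Tris-HCl pH 7.0 at 25 °C. Spectra taken from 220 to 320 nm at CT-DNA:compound molar ratios of 1:0, 1:1 and 1:2. Each spectrum is the average of three scans.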

[9] = tested on: A549; assay: Cell cycle arrest in human A549 cells assessed as accumulation of cells at subG1 phase at 2.8 uM measured after 48 hrs by propidium iodide staining based FACS cytometry analysis (reference value: 4.2%); format: functional
[10] = tested on: Calf thymus DNA; assay: Binding affinity to calf thymus DNA measured every 5 mins by UV-Vis spectroscopic analysis; parameters: species or system Bos taurus
In short: (§4)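 UV–Vis titration at 25 °C in a 1 cm quartz cuvette. Compound at about 10 μM (1 mM stock in 1:1 DMSO:water). CT-DNA (1 mM stock in 100 mM Tris-HCl pH 7.0) added about 0.5 μM at a time until the band was unchanged over five successive additions. Spectra recorded from 200 to 400 nm.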

[11] = organism: Sus scrofa; assay: Inhibition of pig brain tubulin polymerization at 4 uM incubated for 1 hr by fluorescence based analysis relative to control; format: tissue-based; in short: as §2
[12] = tested on: HEK293; assay: Cell cycle arrest in human HEK293 cells assessed as accumulation of cells at sub-G1 phase at 2.8 uM measured after 48 hrs by propidium iodide staining based FACS cytometry analysis (reference value: 1%); details: hek293, 48 h
[13] = tested on: HEK293; assay: Induction of apoptosis in human HEK293 cells assessed as pre and post apoptotic cells at 2.8 uM measured after 48 hrs by Annexin V-FITC/Propidium iodide staining based flowcytometry analysis (reference value: 0.2%); format: cell-based; details: hek293, 48 h
[14] = Selectivity index, ratio of IC50 for human HEK293 cells to IC50 for human DU-145 cells assessed as reduction in cell viability measured after 48 hrs by MTT assay
[15] = tested on: A549; assay: Cell cycle arrest in human A549 cells assessed as accumulation of cells at S phase at 2.8 uM measured after 48 hrs by propidium iodide staining based FACS cytometry analysis (reference value: 12.7%); format: functional
[16] = tested on: Calf thymus DNA; assay: Binding affinity to calf thymus DNA assessed as emission spectra at 360 nm at 10 uM measured every 5 mins by fluorescence titration analysis; details: Bos taurus
In short: (§5)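 Fluorescence titration at 25 °C in a 1 cm quartz cuvette. Compound held at 10 μM while CT-DNA was added about 0.5 μM per step. Excitation 250 nm, emission scanned 300–500 nm with the peak followed at 360 nm. Each spectrum is the average of three scans. Cuvettes washed with water and about 0.1 N nitric acid between runs.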

[17] = tested on: HEK293; assay: Cell cycle arrest in human HEK293 cells assessed as accumulation of cells at G0/G1 phase at 2.8 uM measured after 48 hrs by propidium iodide staining based FACS cytometry analysis (reference value: 64.1%); details: hek293, 48 h
[18] = tested on: Calf thymus DNA; assay: Binding affinity to calf thymus DNA assessed as increase in viscosity at 15 uM by Ostwald viscometric analysis; details: Bos taurus
In short: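 Ostwald viscometer in a 25 °C water bath. CT-DNA (150 μM, in 100 mM Tris-HCl pH 7.0) was measured alone, then after mixing with compound at 15 μM. EtBr and Hoechst 33342 complexes with CT-DNA served as controls.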

[19] = organism: Sus scrofa; assay: Inhibition of pig brain tubulin polymerization at 2 uM incubated for 1 hr by fluorescence based analysis relative to control; format: tissue-based; in short: as §2
[20] = Induction of apoptosis in human HEK293 cells assessed as viable cells at 2.8 uM measured after 48 hrs by Annexin V-FITC/Propidium iodide staining based flowcytometry analysis (reference value: 80.2%); format: cell-based; details: read-out: Activity
[21] = tested on: HEK293; assay: Cell cycle arrest in human HEK293 cells assessed as accumulation of cells at S phase at 2.8 uM measured after 48 hrs by propidium iodide staining based FACS cytometry analysis (reference value: 18.8%); details: hek293, 48 h
[22] = tested on: A549; assay: Cell cycle arrest in human A549 cells assessed as accumulation of cells at G2/M phase at 2.8 uM measured after 48 hrs by propidium iodide staining based FACS cytometry analysis (reference value: 10.1%); format: functional
[23] = tested on: Calf thymus DNA; assay: Binding affinity to calf thymus DNA assessed as hypochromicity at 10 uM measured every 5 mins by fluorescence titration analysis; details: Bos taurus; in short: as §5
[24] = organism: Sus scrofa; assay: Inhibition of pig brain tubulin polymerization at 8 uM incubated for 1 hr by fluorescence based analysis relative to control; format: tissue-based; in short: as §2
[25] = tested on: Calf thymus DNA; assay: Binding affinity to calf thymus DNA assessed as hyperchromicity at 10 uM measured every 5 mins by UV-Vis spectroscopic analysis; details: Bos taurus; in short: as §4
[26] = tested on: A549; assay: Induction of apoptosis in human A549 cells assessed as pre and post apoptotic cells at 2.8 uM measured after 48 hrs by Annexin V-FITC/Propidium iodide staining based flowcytometry analysis (reference value: 0.1%); format: functional
[27] = target: Tubulin (Homo sapiens) (UniProt P68371+Q9H4B7+P0DPH7+P68366+Q13509+Q71U36+P04350+Q3ZCM7+P07437+P68363+Q9BQE3+Q6PEY2+Q13885+Q9BVA1+Q9BUF5); assay: Inhibition of tubulin polymerization in human A549 cells assessed as disruption of microtubule network at IC50 measured after 48 hrs by confocal microscopic analysis; format: cell-based
[28] = organism: Sus scrofa; assay: (§6) Inhibition of pig brain tubulin polymerization incubated for 1 hr by fluorescence based analysis; format: tissue-based; in short: as §2
[29] = as §6; format: tissue-based, Sus scrofa; in short: as §2
[30] = tested on: Calf thymus DNA; assay: Binding affinity to calf thymus DNA assessed as absorption peak between 310 and 312 nm at 10 uM measured every 5 mins by UV-Vis spectroscopic analysis; details: Bos taurus; in short: as §4
[31] = tested on: HEK293; assay: Cytotoxicity against human HEK293 cells assessed as reduction in cell viability incubated for 48 hrs by MTT assay; format: cell-based; details: HEK293, 48 h; in short: as §1
[32] = tested on: A549; assay: Induction of apoptosis in human A549 cells assessed as viable cells at 2.8 uM measured after 48 hrs by Annexin V-FITC/Propidium iodide staining based flowcytometry analysis (reference value: 83.1%); format: functional; details: read-out: Activity
[33] = tested on: Calf thymus DNA; assay: Binding affinity to calf thymus DNA assessed as decrease in negative peak intensity at compound:DNA concentration ratio of 1:1 to 1:2 by CD spectroscopy; details: Bos taurus; in short: as §3
[34] = organism: Sus scrofa; assay: Inhibition of pig brain tubulin polymerization at 1 uM incubated for 1 hr by fluorescence based analysis relative to control; format: tissue-based; in short: as §2
[35] = tested on: HEK293; assay: Cell cycle arrest in human HEK293 cells assessed as accumulation of cells at G2/M phase at 2.8 uM measured after 48 hrs by propidium iodide staining based FACS cytometry analysis (reference value: 16.1%); details: hek293, 48 h

IC50 [1]: 18.9 µM
IC50 [2]: 17.8 µM
IC50 [3]: 14.5 µM
Compound: Cc1cc(Br)c2nc(-c3nnc(-c4ccccc4)o3)cn2c1

IC50 [1]: 11.8 µM
IC50 [2]: 11.5 µM
IC50 [3]: 10.9 µM
Compound: COc1ccc(-c2nnc(-c3cn4cccc(C)c4n3)o2)cc1OC

IC50 [1]: 22.3 µM
IC50 [2]: 24.5 µM
IC50 [3]: 23.4 µM
Compound: Cc1cc(Br)c2nc(-c3nnc(-c4ccc(Br)cc4)o3)cn2c1

IC50 [1]: 12.9 µM
IC50 [2]: 13.4 µM
IC50 [3]: 11.9 µM
Compound: COc1ccc(-c2nnc(-c3cn4ccccc4n3)o2)cc1

IC50 [1]: 11.2 µM
IC50 [2]: 10.9 µM
IC50 [3]: 9.9 µM
Compound: COc1cc(-c2nnc(-c3cn4cccc(C)c4n3)o2)cc(OC)c1OC

Compound: COc1cc([C@@H]2c3cc4c(cc3[C@H](O)[C@H]3COC(=O)[C@H]23)OCO4)cc(OC)c1OC [PODOFILOX]
IC50 [1]: 0.06 µM
IC50 [2]: 0.06 µM

IC50 [1]: 12.8 µM
IC50 [2]: 11.2 µM
IC50 [3]: 10.8 µM
Compound: Cc1cc(Br)c2nc(-c3nnc(-c4ccc(N(C)C)cc4)o3)cn2c1

IC50 [1]: 10.8 µM
IC50 [2]: 11.8 µM
IC50 [3]: 12.8 µM
Compound: COc1ccc(-c2nnc(-c3cn4cccc(C)c4n3)o2)cc1

Activity [12]: 2.1%
Activity [17]: 63.2%
IC50 [1]: 4.5 µM
Activity [21]: 18.8%
IC50 [2]: 3.5 µM
inhibition [27]: Active
IC50 [29]: 3.45 µM
IC50 [3]: 2.8 µM
Activity [35]: 15.7%
Compound: COc1cc(-c2nnc(-c3cn4ccccc4n3)o2)cc(OC)c1OC
inhibition [4]: 4.6%
selectivity ratio at 48 h [5]: 29
selectivity ratio at 48 h [6]: 25.4
Activity [7]: 74.5%
Activity [8]: Active
Activity [9]: 1.3%
Kd [10]: 0.042 µM
inhibition [11]: 60.1%
Activity [13]: 74.5%
Ratio IC50 [14]: 19.7
Activity [15]: 6.9%
Activity [16]: Active
Activity [18]: Active
inhibition [19]: 21.7%
viability at 48 h, 2.8 µM [20]: 18.5%
Activity [22]: 17.1%
Activity [23]: Active
inhibition [24]: 81.2%
Activity [25]: Active
Activity [26]: 86.5%
inhibition [28]: Dose-Dependent Effect
Activity [30]: Active
IC50 [31]: 89 µM
viability at 2.8 µM [32]: 4.3%
Activity [33]: Active
inhibition [34]: 11.5%
